According to ChEMBL document CHEMBL3763152, “Synthesis and evaluation of orally active small molecule HIV-1 Nef antagonists” (Bioorg Med Chem Lett, 2016):
The source made the active and inactive calls. The rule behind the calls is not given here.

Columns and labels:
[1] = Cytotoxicity against human U87MG cells expressing CD4 and CXCR4 up to 10 uM by Cell Titer Blue assay; format: cell-based; conditions: u-87mg atcc
[2] = tested on: U-87MG ATCC; test: Inhibition of Nef-dependent HIV1 NL4-3 replication infected in human U87MG cells expressing CD4 and CXCR4 at 3 uM incubated for 1 hr measured after 4 days by immunoassay; format: cell-based; conditions: Human immunodeficiency virus 1
How it was run: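 U87MG/CD4/CXCR4 cells received compound at 3 μM final; wild-type or ΔNef HIV-1 NL4-3 was added one hour later. Replication was measured at 4 days as p24 Gag by AlphaLISA ELISA and expressed as percent of DMSO control, mean ± S.E., n=4.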

[3] = Cytotoxicity against human TZM-bl cells by Cell Titer Blue assay; format: cell-based
How it was run: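 TZM-bl reporter cells were treated with compound and viability was read by Cell Titer Blue. CC50 is the concentration giving 50% loss of viability.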

[4] = tested on: Human immunodeficiency virus 1; test: Binding affinity to recombinant HIV1 Nef at >50 uM by SPR assay
[5] = tested on: Human immunodeficiency virus 1; test: Antiviral activity against HIV1 NL4-3 infected in TZM-bl cells incubated for 3 hrs measured after 48 hrs by luciferase reporter gene assay; format: functional, organism-based; conditions: Human immunodeficiency virus 1, NL4-3, TZM-bl
How it was run: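 TZM-bl reporter cells carry a luciferase gene driven by the HIV-1 LTR. Cells were infected short-term with HIV-1, and Nef-dependent infectivity was read out by luciferase. IC50 was derived from this read-out.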

[6] = Tmax in C3H mouse at 10 mg/kg, po administered through solution of 5% N-methyl -2-pyrrolidone and 5% solutol in saline by LC-MS analysis; format: ADME, organism-based; conditions: in vivo
How it was run: (§1)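 Plasma drug levels measured by LC-MS over time. Tmax, Cmax, AUClast, AUCinf, T1/2, Vss, clearance and %F were derived from the plasma concentration–time data.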

[7] = Cmax in C3H mouse at 10 mg/kg, po administered through solution of 5% N-methyl -2-pyrrolidone and 5% solutol in saline by LC-MS analysis; format: ADME, organism-based; design: dose 10 mg/kg, route oral; conditions: in vivo; how it was run: as §1
[8] = tested on: Human immunodeficiency virus 1; test: Binding affinity to recombinant HIV1 Nef N126A mutant at 10 uM by SPR assay
How it was run: (§2)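 Wild-type, N126A and N126Q Nef were expressed in bacteria and purified to homogeneity. Each was covalently coupled to a CM5 biosensor chip. Compound was injected at a final 10 μM, in triplicate, and binding was measured by SPR on a Biacore T100.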

[9] = AUC(infinity) in C3H mouse at 2 mg/kg, iv by LC-MS analysis; format: ADME, organism-based; design: dose 2 mg/kg, time infinity, route intravenous; conditions: in vivo; how it was run: as §1
[10] = Tmax in C3H mouse at 10 mg/kg, po administered through suspension of 0.5% w/v sodium-carboxymethyl cellulose with 0.1% v/v Tween80 by LC-MS analysis; format: ADME, organism-based; conditions: in vivo; how it was run: as §1
[11] = tested on: Mus musculus; test: Acute toxicity in C3H mouse assessed as change in body weight at 100 mg/kg, po SID for 12 days; format: organism-based; conditions: in vivo, 288 h
[12] = Oral bioavailability in C3H mouse at 10 mg/kg administered through solution of 5% N-methyl -2-pyrrolidone and 5% solutol in saline by LC-MS analysis; format: ADME, organism-based; conditions: in vivo; how it was run: as §1
[13] = tested on: Human immunodeficiency virus 1; test: Binding affinity to recombinant HIV1 Nef N126Q mutant at 10 uM by SPR assay; how it was run: as §2
[14] = tested on: Mus musculus; test: Acute toxicity in C3H mouse assessed as body condition at 100 mg/kg, po SID for 12 days; format: organism-based; conditions: in vivo, 288 h
[15] = Cmax in C3H mouse at 2 mg/kg, iv by LC-MS analysis; format: ADME, organism-based; design: dose 2 mg/kg, route intravenous; conditions: in vivo; how it was run: as §1
[16] = Half life in C3H mouse at 2 mg/kg, iv by LC-MS analysis; format: ADME, organism-based; conditions: in vivo; how it was run: as §1
[17] = tested on: Mus musculus; test: Acute toxicity in C3H mouse assessed as overall behavior at 100 mg/kg, po SID for 12 days; format: organism-based; conditions: in vivo, 288 h
[18] = AUClast in C3H mouse at 2 mg/kg, iv by LC-MS analysis; format: ADME, organism-based; design: dose 2 mg/kg, route intravenous, time 0 - last; conditions: in vivo; how it was run: as §1
[19] = AUC(infinity) in C3H mouse at 10 mg/kg, po administered through solution of 5% N-methyl -2-pyrrolidone and 5% solutol in saline by LC-MS analysis; format: ADME, organism-based; design: dose 10 mg/kg, route oral, time infinity; conditions: in vivo; how it was run: as §1
[20] = AUC(last) in C3H mouse at 10 mg/kg, po administered through suspension of 0.5% w/v sodium-carboxymethyl cellulose with 0.1% v/v Tween80 by LC-MS analysis; format: ADME, organism-based; design: dose 10 mg/kg, route oral, time 0 - last; conditions: in vivo; how it was run: as §1
[21] = Volume of distribution at steady state in C3H mouse at 2 mg/kg, iv by LC-MS analysis; format: ADME, organism-based; conditions: in vivo, read-out: Vdss; how it was run: as §1
[22] = Binding affinity to recombinant HIV1 Nef by SPR assay; design: species or system Human immunodeficiency virus 1
How it was run: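 Recombinant purified Nef was immobilized on a CM5 chip, and compound was injected over a concentration range in triplicate. Binding isotherms were fitted with a heterogeneous ligand model, and KD was taken from the kinetic constants of the higher-affinity component. No binding means none seen at >50 μM compound.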

[23] = AUC(infinity) in C3H mouse at 10 mg/kg, po administered through suspension of 0.5% w/v sodium-carboxymethyl cellulose with 0.1% v/v Tween80 by LC-MS analysis; format: ADME, organism-based; design: dose 10 mg/kg, route oral, time infinity; conditions: in vivo; how it was run: as §1
[24] = Clearance in C3H mouse at 2 mg/kg, iv by LC-MS analysis; format: ADME, organism-based; conditions: in vivo; how it was run: as §1
[25] = AUC(last) in C3H mouse at 10 mg/kg, po administered through solution of 5% N-methyl -2-pyrrolidone and 5% solutol in saline by LC-MS analysis; format: ADME, organism-based; design: dose 10 mg/kg, time 0 - last, route oral; conditions: in vivo; how it was run: as §1
[26] = Cmax in C3H mouse at 10 mg/kg, po administered through suspension of 0.5% w/v sodium-carboxymethyl cellulose with 0.1% v/v Tween80 by LC-MS analysis; format: ADME, organism-based; design: dose 10 mg/kg, route oral; conditions: in vivo; how it was run: as §1
[27] = tested on: Mus musculus; test: Acute toxicity in C3H mouse assessed as change in body weight at 10 mg/kg, po BID for 4 days; format: organism-based; conditions: in vivo, 96 h
[28] = tested on: Mus musculus; test: Acute toxicity in C3H mouse assessed as change in body weight at 50 mg/kg, po SID for 5 days; format: organism-based; conditions: in vivo, 120 h
[29] = tested on: Mus musculus; test: Acute toxicity in C3H mouse assessed as body condition at 10 mg/kg, po BID for 4 days; format: organism-based; conditions: in vivo, 96 h
[30] = tested on: Mus musculus; test: Acute toxicity in C3H mouse assessed as overall behavior at 5 mg/kg, iv SID for 4 days; format: organism-based; conditions: in vivo, 96 h
[31] = tested on: Mus musculus; test: Acute toxicity in C3H mouse assessed as body condition at 5 mg/kg, iv SID for 4 days; format: organism-based; conditions: in vivo, 96 h
[32] = tested on: Mus musculus; test: Acute toxicity in C3H mouse assessed as body condition at 50 mg/kg, po SID for 5 days; format: organism-based; conditions: in vivo, 120 h
[33] = tested on: Mus musculus; test: Acute toxicity in C3H mouse assessed as change in body weight at 5 mg/kg, po SID for 4 days; conditions: in vivo, 96 h
[34] = tested on: Mus musculus; test: Acute toxicity in C3H mouse assessed as overall behavior at 10 mg/kg, po BID for 4 days; format: organism-based; conditions: in vivo, 96 h
[35] = tested on: Mus musculus; test: Acute toxicity in C3H mouse assessed as overall behavior at 50 mg/kg, po SID for 5 days; format: organism-based; conditions: in vivo, 120 h
[36] = tested on: Mus musculus; test: Acute toxicity in C3H mouse assessed as overall behavior at 2.5 mg/kg, iv SID for 4 days; format: organism-based; conditions: in vivo, 96 h
[37] = tested on: Mus musculus; test: Acute toxicity in C3H mouse assessed as change in body weight at 2.5 mg/kg, po SID for 4 days; conditions: in vivo, 96 h
[38] = tested on: Mus musculus; test: Acute toxicity in C3H mouse assessed as body condition at 2.5 mg/kg, po SID for 4 days; conditions: in vivo, 96 h

SMILES: O=[N+]([O-])c1ccc(-c2n[nH]c(O)c2CCc2cccc(Cl)c2)cc1
- Activity [1]: Non-toxic
- inhibition [2]: inactive
- CC50 [3]: > 10 µM
- Activity [4]: inactive
- IC50 [5]: > 10 µM

SMILES: NC(=S)n1nc(-c2ccc([N+](=O)[O-])cc2)c(Cc2cccc(Cl)c2)c1O
- Tmax [6]: 60 min
- Cmax [7]: 5810 ng/mL
- Activity [8]: inactive
- AUC(0-inf) [9]: 3000 ng·h/mL
- Tmax [10]: 30 min
- Activity [11]: Non-toxic
- bioavailability [12]: 100%
- Activity [13]: inactive
- Activity [1]: Non-toxic
- Activity [14]: Non-toxic
- Cmax [15]: 2800 ng/mL
- inhibition [2]: Active
- half-life [16]: 94.8 min
- Activity [17]: Non-toxic
- AUC(0-t) [18]: 2960 ng·h/mL
- AUC(0-inf) [19]: 18800 ng·h/mL
- CC50 [3]: > 10 µM
- AUC(0-t) [20]: 10700 ng·h/mL
- Vd [21]: 0.79 L/kg
- Kd [22]: 0.15 µM
- AUC(0-inf) [23]: 11500 ng·h/mL
- clearance [24]: 8.56 mL/min/kg
- AUC(0-t) [25]: 18600 ng·h/mL
- IC50 [5]: 3.54 µM
- Cmax [26]: 3400 ng/mL

SMILES: NC(=S)n1nc(-c2ccc([N+](=O)[O-])cc2)c(CCc2cccc(Cl)c2)c1O
- Activity [27]: Non-toxic
- Tmax [6]: 15 min
- Activity [28]: Non-toxic
- Cmax [7]: 2370 ng/mL
- Activity [8]: inactive
- AUC(0-inf) [9]: 2150 ng·h/mL
- Tmax [10]: 30 min
- Activity [29]: Non-toxic
- bioavailability [12]: 53%
- Activity [13]: inactive
- Activity [1]: Non-toxic
- Activity [30]: Non-toxic
- Activity [31]: Non-toxic
- Cmax [15]: 4420 ng/mL
- inhibition [2]: Active
- AUC(0-t) [18]: 2130 ng·h/mL
- Activity [32]: Non-toxic
- AUC(0-inf) [19]: 6430 ng·h/mL
- CC50 [3]: > 10 µM
- AUC(0-t) [20]: 9030 ng·h/mL
- Vd [21]: 0.83 L/kg
- Activity [33]: Non-toxic
- Kd [22]: 0.159 µM
- AUC(0-inf) [23]: 9480 ng·h/mL
- clearance [24]: 13.5 mL/min/kg
- Activity [34]: Non-toxic
- AUC(0-t) [25]: 6300 ng·h/mL
- Activity [35]: Non-toxic
- IC50 [5]: 0.69 µM
- Cmax [26]: 5610 ng/mL

SMILES: O=[N+]([O-])c1ccc(-c2n[nH]c(O)c2Cc2cccc(Cl)c2)cc1
- Activity [1]: Non-toxic
- inhibition [2]: inactive
- CC50 [3]: > 10 µM
- Activity [4]: inactive
- IC50 [5]: > 10 µM

SMILES: NC(=S)n1nc(-c2ccc([N+](=O)[O-])cc2)c(/N=N/c2cccc(Cl)c2)c1O
- Tmax [6]: 30 min
- Cmax [7]: 418 ng/mL
- Activity [8]: inactive
- AUC(0-inf) [9]: 9790 ng·h/mL
- Activity [36]: Non-toxic
- bioavailability [12]: 2%
- Activity [13]: inactive
- Activity [37]: Non-toxic
- Cmax [15]: 3960 ng/mL
- half-life [16]: 128 min
- AUC(0-t) [18]: 9780 ng·h/mL
- AUC(0-inf) [19]: 1020 ng·h/mL
- CC50 [3]: 10 µM
- Vd [21]: 0.37 L/kg
- Kd [22]: 0.0819 µM
- Activity [38]: Non-toxic
- clearance [24]: 3.41 mL/min/kg
- AUC(0-t) [25]: 963 ng·h/mL
- IC50 [5]: 2.53 µM
